A selection: hits, their analogues and other compounds. The true share with any hit is near 4.7%.
ADAM17 inh – ADAM17 inhibitors, primary screen, biochemical, QFRET; hit rate 0.83% among 370,000; AID 720648, 2013; inhibition, % at 6.95 µM; recombinant ADAM17, EDANS/DABCYL FRET peptide cleavage; Disintegrin and metalloproteinase domain-containing protein 17 (Homo sapiens), P78536;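 active means inhibition above the mean of compounds lying between control limits plus 3 SD, set per campaign, cut at about 8.5% in these data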
GRIN3A LBD mod – binders of NR3A ligand-binding domain, primary screen, biophysical, differential scanning fluorimetry, uHTS. Tm shift relative to glycine control, % at 25 µM. hit rate 2.5% among 340,000. Glutamate receptor ionotropic, NMDA 3A (GRIN3A) ligand-binding domain. NR3A LBD differential scanning fluorimetry, Tm shift; 0% = protein alone, 100% = glycine-bound protein;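 active means melting temperature shift of at least 10% of the positive control shift, at one fixed dose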
ADAM10 inh – human ADAM10 inhibitors, primary screen, biochemical, QFRET, HTS. Disintegrin and metalloproteinase domain-containing protein 10 (Homo sapiens), O14672. recombinant ADAM10, EDANS/DABCYL FRET peptide cleavage, 3 h. inhibition, % at 7 µM. hit rate 0.62% among 370,000. AID 720582, 2013;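 active means inhibition above a per-campaign cutoff equal to the mean of compounds falling between control-based bounds plus 3 SD, cut at about 20% in these data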
Target sequence (O14672 214-748 limits assumed): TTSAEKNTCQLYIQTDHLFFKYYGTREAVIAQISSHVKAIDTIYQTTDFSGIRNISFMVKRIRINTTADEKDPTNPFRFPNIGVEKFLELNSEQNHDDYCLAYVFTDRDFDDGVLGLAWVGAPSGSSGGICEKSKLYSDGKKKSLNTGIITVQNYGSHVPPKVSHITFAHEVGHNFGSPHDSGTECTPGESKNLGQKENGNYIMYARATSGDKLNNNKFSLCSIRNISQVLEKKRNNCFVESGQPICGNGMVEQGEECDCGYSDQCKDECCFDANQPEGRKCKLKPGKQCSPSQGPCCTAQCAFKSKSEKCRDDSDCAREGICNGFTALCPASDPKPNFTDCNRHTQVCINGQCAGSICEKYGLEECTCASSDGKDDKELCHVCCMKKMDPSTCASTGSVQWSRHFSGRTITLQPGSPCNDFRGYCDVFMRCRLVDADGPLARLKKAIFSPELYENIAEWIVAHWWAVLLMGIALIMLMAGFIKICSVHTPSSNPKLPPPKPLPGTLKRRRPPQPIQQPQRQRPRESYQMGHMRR
MPTP inh – mitochondrial permeability transition pore inhibitors, primary screen, biochemical, isolated mouse mitochondria, absorbance; hit rate 1.4% among 360,000; inhibition, % at 10 µM; Ca2+ swelling absorbance, 30 min;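 active means inhibition of 50% or more, scaled per plate between neutral and stimulator controls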
SKN-1 block – suppressors of acrylamide-induced Pgst-4::GFP reporter in worms, primary screen, SKN-1 inhibitor project, whole organism, uHTS, GFP/RFP fluorescence ratio, strain VP596; hit rate 0.49% among 360,000; C. elegans VP596 Pgst-4::GFP/RFP ratio, 24 h; inhibition, % at 21.8 µM; AID 624304, 2012;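 active means interference check ratio from 0.5 to 1.5 plus GFP to RFP signal ratio inhibition reaching or exceeding a fixed threshold, cut at about 30% in these data, passing the limit was not always enough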
MT1-MMP act inh – blockers of MT1-MMP proenzyme processing, primary screen, HT1080 RFP-PRO-GFP cells, GFP/RFP fluorescence; GFP/RFP ratio fluorescence, overnight; percent of plate control window, DMSO zero; GFP/RFP ratio change, % at 20 µM; hit rate 0.061% among 360,000; AID 651647, 2012;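 active means GFP/RFP ratio change of at least 30% with cell ATP level not reduced by more than half and red fluorescence within 50% of control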
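Material: RFP-PRO-GFP reporter HT1080 cells. Dosing: single-point 20 µM compound, 1% DMSO. Controls: DMSO and RFP-L50D-GFP cell wells. Timing: cells overnight before dosing, compound overnight, 37 °C, 5% CO2. Measure: GFP/RFP fluorescence ratio.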
MPTP counter – fluorescence retest of MPTP screen hits in isolated mitochondria, single concentration; shares compounds with MPTP inh; membrane potential, Rhodamine 123 fluorescence; inhibition, % at 10 µM; hit rate 78% among 5,000; in the data active means inhibition above about 22%
MPTP swell DR – mitochondrial permeability transition pore inhibitors, dose response, biochemical, absorbance, uHTS hits | isolated mitochondria swelling | IC50, µM | hit rate 58% among 780 | AID 651561, 2012 | shares compounds with MPTP inh; in the data active means IC50 below about 20 µM
MPTP counter DR – fluorescent counter-screen in isolated mitochondria, dose response, counter-screen for MPTP inhibitor project, biochemical, fluorescence, uHTS hits. shares compounds with MPTP inh. isolated mitochondria counterscreen, fluorescence read-out. IC50, µM. hit rate 49% among 780. AID 651564, 2012; in the data active means IC50 below about 80 µM
A number is an active result; 0 = inactive; - = no result shown; ! = a repeat was not active.

SMILES	ADAM17 inh	GRIN3A LBD mod	ADAM10 inh	MPTP inh	SKN-1 block	MT1-MMP act inh	MPTP counter	others
CCc1nnc(NC(=S)Nc2ccccc2)s1	0	0	0	0	0	0	-
O=C(NCc1ccc2c(c1)OCO2)c1c(-c2ccccc2)sc2ccccc12	0	0	0	82	0	0	79
Oc1c(C=C2N=c3ccccc3=N2)sc(=S)n1C1CCCC1	0	0	0	83	0	0	50
Cc1cccc(N2C(=O)c3ccc(Br)cc3C2=O)n1	0	-	0	0	0	0	-
COc1ccc(-c2cc3c(=O)n(CC(=O)NCCCN4CCN(Cc5ccccc5)CC4)ncn3n2)cc1	0	0	0	91	0	0	51
COc1ccc(COc2ccccc2C(=O)NCc2ccccc2)cc1F	0	0	0	96	0	0	88
CCOC(=O)N1CCC(NC(=O)c2cc(S(=O)(=O)NCCc3ccccc3)ccc2F)CC1	0	0	0	0	0	0	-
COCCNc1nc(NCc2ccccc2OC)c2sccc2n1	0	-	0	0	0	0	-
CC1=C(C)/C(=N\OS(=O)(=O)c2ccccc2)C=CC1=O	-	0	-	109.4	0	0	99.1
CSc1ccccc1OC1CCN(Cc2ccccc2)CC1	0	0	0	54	0	0	0	MPTP swell DR=0;MPTP counter DR=63
COc1ccccc1NS(=O)(=O)c1cccs1	0	0	0	0	0	0	-
Cc1oc(-c2cccc(Cl)c2)nc1CN1CCCC(C(=O)NC(C)c2ccc3c(c2)OCCO3)C1 (configuration not stated)	0	0	0	51	0	0	0	MPTP swell DR=12;MPTP counter DR=20
CCOP(=O)(OCC)c1nc(-c2ccccc2)oc1N1CCCCC1	0	0	0	0	0	0	-
COc1cc(/C=C(\C#N)c2nc3ccccc3[nH]2)ccc1Oc1ccc([N+](=O)[O-])cn1	0	0	0	78	0	0	55
O=C(NCc1ccco1)Nc1ccc(OC(F)(F)F)cc1	0	0	0	51.7	0	0	79.7
CCCCCCc1cc2cc(C(=O)Nc3ccc(OC)cc3)c(=O)oc2cc1O	0	0	0	78.3	0	0	0	MPTP swell DR=1.15;MPTP counter DR=<2.5
C/C(N)=N\S(=O)(=O)c1ccc(Cl)cc1	0	0	0	0	0	0	-
O=c1c2[nH]c3ccccc3c2ncn1CCCn1ccnc1	0	0	0	0	0	0	-
CCc1ccc(-c2nc(CSCC(=O)N3CCN(c4ccccn4)CC3)c(C)o2)cc1	0	0	0	80	0	0	58
CC(=O)N1c2ccc(S(=O)(=O)N3CCC(C(=O)NCc4ccccc4)CC3)cc2CC1C (configuration not stated)	0	0	0	0	0	0	-
O=C(O)CCCCCN1C(=O)/C(=C\c2ccc(-c3ccc(Cl)cc3)o2)SC1=S	0	0	0	88	0	0	47
Cc1c(C(=O)Nc2nnc(C(F)(F)F)s2)oc2ccccc12	0	0	0	67	0	0	0	MPTP swell DR=6.5;MPTP counter DR=<2.5
COC(=O)c1ccc(N2CCN(S(=O)(=O)c3ccc(C)cc3)CC2)c([N+](=O)[O-])c1	0	0	0	56	0	0	65
CCOC(=O)c1c(CNCCN(CC)CC)n(C)c2cc(Br)c(OC)cc12	0	0	0	74	0	0	0	MPTP swell DR=0;MPTP counter DR=0
C=CCOc1c(Cl)cc(C2NC(=O)NC(C)=C2C(=O)OC)cc1Cl (configuration not stated)	0	0	0	0	0	0	-
SMILES	ADAM17 inh	GRIN3A LBD mod	ADAM10 inh	MPTP inh	SKN-1 block	MT1-MMP act inh	MPTP counter	others
CN1CCN(CCCC(=O)c2ccc(C3CCCC3)cc2)CC1	0	0	0	79	0	0	0	MPTP swell DR=5.9;MPTP counter DR=19
COc1ccccc1CNc1nc(NCCNC(C)=O)c2sccc2n1	0	-	0	0	0	0	-
COc1ccc(-c2cc(C(=O)Nc3cc(S(N)(=O)=O)ccc3C)c3ccccc3n2)cc1OC	0	0	0	0	0	0	-
Nn1c(Cc2cccc3ccccc23)nnc1SCC(=O)NC1CCS(=O)(=O)C1 (configuration not stated)	0	0	0	0	0	0	-
OC(c1ccc(Cl)cc1)c1ncc(-c2ccc(Oc3ccccc3)cc2)[nH]1 (configuration not stated)	0	-	0	0	0	0	-
CC1(C(=O)Nc2ccc(F)cc2F)CCN1C(=O)Cc1ccc(Cl)cc1Cl (configuration not stated)	0	-	0	0	0	0	-
CCSc1nc2c([nH]c3ccccc32)c(=O)n1C	0	0	0	0	0	0	-
O=C(COC(=O)/C=C/c1ccco1)NCCc1ccccc1	0	0	0	0	0	0	-
O=C(Nc1csc([N+](=O)[O-])c1)Nc1c(Cl)cccc1Cl	0	0	0	67.2	0	-	87.5
COc1ccc(S(=O)(=O)N2CCN(c3ccc(C)cc3C)CC2)cc1OC	0	0	0	57	0	0	82
COc1cc(/C=C(\C#N)c2nc3ccccc3[nH]2)cc(Br)c1OCc1ccccc1	0	17	0	64	0	0	73
O=C(COc1ccc([N+](=O)[O-])cc1)Nc1ccc(S(=O)(=O)N2CCOCC2)cc1	0	0	0	0	0	0	-
O=C(C1CC1)N1CCC(c2nc(-c3ccc(S(=O)(=O)NCC4CCCO4)cc3)no2)CC1 (configuration not stated)	0	0	0	66	0	0	0	MPTP swell DR=0;MPTP counter DR=46
CC(C)(C)CC(C)(C)NCC(O)COc1c(F)cc(Br)cc1F (configuration not stated)	0	0	0	102	0	0	0	MPTP swell DR=7.1;MPTP counter DR=57
COc1ccccc1CNc1nc(NCc2cccs2)nc2ccsc12	0	-	0	77.6	0	0	92.5
O=C(Nc1nc(-c2ccc(F)cc2)cs1)C1CCN(C(=O)c2ccc(F)cc2)CC1	0	0	0	64	0	0	78
O=C(NCc1ccc(F)cc1)c1ccc(CS(=O)(=O)c2ccc(Br)cc2)o1	0	0	0	0	0	0	-

High-throughput results deposited in PubChem by several laboratories.
